From ChEMBL document CHEMBL1914395, “Design, synthesis, and biological evaluation of callophycin A and analogues as potential chemopreventive and anticancer agents” (Bioorg Med Chem, 2011)

Key:
Aromatase = target: T1, Aromatase (Homo sapiens, UniProt P11511); experiment: Inhibition of aromatase at 50 uM after 10 mins preincubation by plate reader relative to control
T1 sequence (P11511 whole entry): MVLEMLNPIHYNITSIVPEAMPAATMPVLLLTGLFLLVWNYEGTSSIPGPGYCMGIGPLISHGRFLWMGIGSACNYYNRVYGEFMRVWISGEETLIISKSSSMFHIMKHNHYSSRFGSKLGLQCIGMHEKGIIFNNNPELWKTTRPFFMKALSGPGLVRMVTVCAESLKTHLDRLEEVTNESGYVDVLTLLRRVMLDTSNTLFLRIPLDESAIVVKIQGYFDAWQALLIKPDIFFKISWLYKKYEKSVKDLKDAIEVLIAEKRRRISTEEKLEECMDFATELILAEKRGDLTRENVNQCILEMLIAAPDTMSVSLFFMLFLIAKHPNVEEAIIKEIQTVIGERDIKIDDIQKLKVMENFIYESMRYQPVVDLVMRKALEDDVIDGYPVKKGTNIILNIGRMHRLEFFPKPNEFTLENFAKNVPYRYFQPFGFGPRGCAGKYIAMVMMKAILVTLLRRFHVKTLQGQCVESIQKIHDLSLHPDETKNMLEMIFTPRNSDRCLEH
Procedure, shortened: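 CYP19 enzyme. Compound pre-incubated 10 min with an NADPH-regenerating system (NADP+, glucose 6-phosphate, G6PDH, MgCl2, albumin) in 50 mM potassium phosphate pH 7.4. Enzyme and 0.4 μM dibenzylfluorescein substrate then added, 30 min at 37 °C. Quenched with 2 N NaOH and incubated a further 2 h at 37 °C. Fluorescence read at ex 485/em 530 nm. Compound tested at 50 μM.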

HEK293 [1] = experiment: Inhibition of TNF-alpha-induced NFkappaB activation in human HEK293 cells at 50 uM after 6 hrs by luciferase assay relative to control; format: cell-based
Procedure, shortened: (§1)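 Cells incubated 6 h with TNFα plus test compound, then luciferase activity measured. Results expressed as percent of TNFα-treated control. Screening concentration 50 μM.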

[2] = Inhibition of TNF-alpha-induced NFkappaB activation in human HEK293 cells after 6 hrs by luciferase assay; format: cell-based; conditions: HEK293, 6 h; procedure, shortened: as §1
HEK293 [3] = experiment: Inhibition of TNF-alpha-induced NFkappaB activation in human HEK293 cells assessed as cell survival at 50 uM after 6 hrs by luciferase assay relative to control; format: cell-based
[4] = target: NAD(P)H dehydrogenase [quinone] 1 (Mus musculus) (UniProt Q64669); experiment: Induction of quinone reductase 1 activity in mouse Hepa-1c1c7 cells assessed as cell survival at 50 uM by MTT assay relative to control; format: cell-based
[5] = target: T2, Nitric oxide synthase, inducible (Mus musculus) (UniProt P29477); experiment: Inhibition of iNOS-mediated nitric oxide production in LPS-stimulated mouse RAW 264.7 cells assessed as cell survival at 50 uM pretreated 15 mins before LPS challenge measured after 20 hrs relative to control; format: cell-based
T2 sequence (whole entry): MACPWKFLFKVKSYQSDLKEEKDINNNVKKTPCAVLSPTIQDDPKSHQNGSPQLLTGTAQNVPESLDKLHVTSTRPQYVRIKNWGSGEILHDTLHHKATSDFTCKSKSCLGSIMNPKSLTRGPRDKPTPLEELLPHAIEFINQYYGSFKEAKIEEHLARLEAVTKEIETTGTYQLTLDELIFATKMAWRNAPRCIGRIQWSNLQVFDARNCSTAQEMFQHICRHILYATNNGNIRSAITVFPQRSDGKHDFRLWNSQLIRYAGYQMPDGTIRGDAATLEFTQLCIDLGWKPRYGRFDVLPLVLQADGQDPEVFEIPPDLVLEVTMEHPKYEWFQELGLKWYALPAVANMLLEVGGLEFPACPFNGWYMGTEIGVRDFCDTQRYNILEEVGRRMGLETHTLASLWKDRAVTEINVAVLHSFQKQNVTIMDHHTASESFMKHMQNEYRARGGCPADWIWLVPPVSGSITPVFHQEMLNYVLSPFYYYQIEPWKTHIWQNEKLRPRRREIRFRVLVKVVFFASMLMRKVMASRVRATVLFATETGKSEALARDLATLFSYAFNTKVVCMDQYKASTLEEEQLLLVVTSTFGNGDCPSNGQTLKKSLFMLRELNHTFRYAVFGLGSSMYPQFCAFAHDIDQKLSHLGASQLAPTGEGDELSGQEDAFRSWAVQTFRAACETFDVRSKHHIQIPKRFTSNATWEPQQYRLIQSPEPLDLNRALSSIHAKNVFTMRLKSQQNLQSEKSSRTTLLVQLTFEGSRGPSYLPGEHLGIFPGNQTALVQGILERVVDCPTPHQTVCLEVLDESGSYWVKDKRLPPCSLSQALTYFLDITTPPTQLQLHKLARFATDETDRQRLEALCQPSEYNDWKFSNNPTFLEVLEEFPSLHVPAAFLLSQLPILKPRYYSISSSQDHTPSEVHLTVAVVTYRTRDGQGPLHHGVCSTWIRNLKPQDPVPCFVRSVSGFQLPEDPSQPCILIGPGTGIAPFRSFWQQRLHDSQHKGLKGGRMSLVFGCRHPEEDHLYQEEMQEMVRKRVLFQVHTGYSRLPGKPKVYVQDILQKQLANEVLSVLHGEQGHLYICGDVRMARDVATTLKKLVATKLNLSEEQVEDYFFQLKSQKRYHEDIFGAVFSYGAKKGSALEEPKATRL
Procedure, shortened: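 RAW 264.7 cells were incubated at 37°C, 5% CO2 for 24 h. They were then exposed to compound for 15 min before LPS (1 μg/mL) was added for 20 h. Cytotoxicity was measured by SRB staining under the same conditions. Survival is expressed as % relative to vehicle-treated controls at 50 μM.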

[6] = target: T2, Nitric oxide synthase, inducible (Mus musculus); experiment: Inhibition of iNOS-mediated nitric oxide production in LPS-stimulated mouse RAW 264.7 cells at 50 uM pretreated 15 mins before LPS challenge measured after 20 hrs relative to control; format: cell-based
Procedure, shortened: (§2)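 RAW 264.7 cells cultured 24 h at 37°C, then given serially diluted compounds for 15 min before LPS (1 μg/mL) for 20 h. Nitrite in the medium measured with Griess reagent at 540 nm against a sodium nitrite standard curve. Cytotoxicity checked by SRB under the same conditions.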

[7] = target: NAD(P)H dehydrogenase [quinone] 1 (Mus musculus) (UniProt Q64669); experiment: Induction of quinone reductase 1 activity in mouse Hepa-1c1c7 cells at 50 uM by MTT assay relative to untreated control; format: cell-based
Procedure, shortened: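 Hepa 1c1c7 murine hepatoma cells treated with compound at 50 μM. QR1 measured by NADPH-dependent, menadiol-mediated reduction of MTT to formazan. Protein measured by crystal violet staining of identical plates. Specific activity is nmol formazan per mg protein per min. Induction ratio is treated versus DMSO-treated control.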

MCF7 [8] = experiment: Antiproliferative activity against human MCF7 cells assessed as survival at 50 uM after 72 hrs by SRB assay relative to control; format: functional; conditions: MCF7, 72 h, read-out: Survival
Procedure, shortened: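 MCF7 cells (1 × 10^4 per well) were plated onto compound and kept at 37°C, 5% CO2 for 72 h. Cells were fixed in 10% TCA for 30 min and stained with 0.4% SRB in 1% acetic acid for 30 min. Bound dye was dissolved in 10 mM Tris (pH 10.0) and read at 515 nm. Survival is given as % of DMSO-treated controls, screened at 50 μM.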

[9] = target: NAD(P)H dehydrogenase [quinone] 1 (Mus musculus) (UniProt Q64669); experiment: Induction of quinone reductase 1 in mouse Hepa 1c1c7 cells assessed as concentration of compound required to double enzyme activity by MTT assay; format: cell-based
Procedure, shortened: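 Dose-response in Hepa 1c1c7 cells, run for substances with induction ratio >2 at 50 μM. QR1 activity measured as menadiol-mediated, NADPH-dependent MTT reduction to formazan, normalised to crystal violet protein content. CD is the concentration that doubles specific activity relative to DMSO control.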

[10] = target: T3, Nitric oxide synthase, inducible (Mus musculus, UniProt P29477); experiment: Inhibition of iNOS-mediated nitric oxide production in LPS-stimulated mouse RAW 264.7 cells pretreated 15 mins before LPS challenge measured after 20 hrs relative to control; format: cell-based; procedure, shortened: as §2
T3 sequence (P29477 whole entry): T2 sequence (whole entry)

MCF7 [11] = experiment: Antiproliferative activity against human MCF7 cells after 72 hrs by SRB assay; format: functional, cell-based; conditions: MCF7, 72 h
Procedure, shortened: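 MCF7 cells, 1 × 10^4 per well, plated directly onto compounds and incubated 72 h at 37°C, 5% CO2. Fixed with 10% TCA, stained with 0.4% SRB in 1% acetic acid. Bound dye dissolved in 10 mM Tris pH 10.0, absorbance read at 515 nm. Survival expressed relative to DMSO-treated controls.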

NAD(P)H dehydrogenase [quinone] 1 (Mus musculus), sequence (Q64669 whole entry): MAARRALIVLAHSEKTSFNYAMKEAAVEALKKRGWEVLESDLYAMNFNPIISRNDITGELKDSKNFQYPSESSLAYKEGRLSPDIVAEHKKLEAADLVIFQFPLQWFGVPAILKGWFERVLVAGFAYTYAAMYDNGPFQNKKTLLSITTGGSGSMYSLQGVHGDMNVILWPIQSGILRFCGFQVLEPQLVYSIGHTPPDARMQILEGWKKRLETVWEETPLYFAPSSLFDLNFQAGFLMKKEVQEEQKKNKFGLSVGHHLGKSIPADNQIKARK

SMILES	inhibition at 50 µM (Aromatase) [%]	inhibition (HEK293 [1]) [%]	IC50 [2] [µM]	Survival (HEK293 [3]) [%]	Survival [4] [%]	Survival [5] [%]	inhibition [6] [%]	Ratio [7]	viability at 50 µM (MCF7 [8]) [%]	CD [9] [µM]	IC50 [10] [µM]	IC50 (MCF7 [11]) [µM]
COC(=O)[C@H]1Cc2c([nH]c3ccccc23)CN1	14.3	58.4	22.1	60.3	115	116	7.2	1.1				
C#CCN1Cc2[nH]c3ccccc3c2C[C@H]1C(=O)O	30.5	50.2		228	91.9	126	7	2.2	112	18.7		
COC(=O)[C@H]1Cc2c([nH]c3ccccc23)CN1Cc1ccccc1	38.4	54.4	44.2	77.1	96.8	81.2	74.7	1.2			32.9	
COC(=O)[C@H]1Cc2c([nH]c3ccccc23)CN1C(=O)NC(C)C	32.6	73.7	21.2	143	77	89.4	16.2	2.7	66.1	8.6		
O=C(O)[C@@H]1Cc2c([nH]c3ccccc23)CN1Cc1ccccc1	28	59.5	21.4	49.1	105	119	6.9	2.4		8.1		
C=CCOC(=O)N1Cc2[nH]c3ccccc3c2C[C@@H]1C(=O)OC	35.1	50.7		97.6	77.3	91.6	57.1	2.8	69.5	15.9	27.7	
CC[C@@]1(O)C(=O)OCc2c1cc1n(c2=O)Cc2cc3ccccc3nc2-1 [CAMPTOTHECIN]												0.056
C#CCN1Cc2[nH]c3ccccc3c2C[C@@H]1C(=O)OC	31.7	43.6		227	77.2	114	41.1	2		50		
COC(=O)[C@@H]1Cc2c([nH]c3ccccc23)CN1C(=O)NC1CCCCC1	33	44.7		111	71.5	79	53.8	1.1	26.3		41.1	35.8
Cc1ccc(S(=O)(=O)N[C@@H](Cc2ccccc2)C(=O)CCl)cc1 [TPCK]			4.9									
CCCCCNC(=O)N1Cc2[nH]c3ccccc3c2C[C@@H]1C(=O)OC	11.1	62.1	15.9	140	12.7	90.5	36.2	4.3	50.5	0.2		
O=C(O)[C@@H]1Cc2c([nH]c3ccccc23)CN1CC1CC1	30.2	33.7		234	90.7	135	-7	2.4	108	27.6		
C=CCOC(=O)N1Cc2[nH]c3ccccc3c2C[C@H]1C(=O)O	38.4	35.6		109	82.9	135	-6.3	2.4		26.5		
O=C(O)[C@@H]1Cc2c([nH]c3ccccc23)CN1S(=O)(=O)c1ccc(Br)cc1	23.2	55.4		247	97.8	80.6	50	1.3	77		49.7	
COC(=O)[C@@H]1Cc2c([nH]c3ccccc23)CN1Cc1ccccc1	31.5	60.4	30.7	28.8	100	85.9	68.2	1.6			32	
COC(=O)[C@@H]1Cc2c([nH]c3ccccc23)CN1	18.3	58.3	38.9	38.6	125	104	12.5	1.1				
COC(=O)[C@H]1Cc2c([nH]c3ccccc23)CN1Cc1ccc(OCc2ccccc2)cc1	27.3	40.5		91	85.4	86.8	75.9	1.4	96.7		29.4	
